# KCNK3 inh: human KCNK3 channel inhibitors, primary screen, CHO cells, FluxOR thallium flux, B-score; Potassium channel subfamily K member 3 (Homo sapiens), O14649; FluxOR fluorescence; hits give low values; B-score at 10 µM; 340,000 tested, 0.84% active; AID 602410, 2012;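 active means B-score under library mean minus 4 SD, starting fluorescence ratio at most library mean plus 5 SD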;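 further: more negative B-score means stronger inhibition of thallium flux through KCNK3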
# KCNQ1 pot: potentiators or activators of KCNQ1 channel, primary screen, cell-based, thallium flux, high-throughput; Potassium voltage-gated channel subfamily KQT member 1 (Homo sapiens), P51787; CHO-K1 KCNQ1, thallium flux FluxOR fluorescence; hits give high values; B-score at 10 µM; 310,000 tested, 0.35% active; AID 2648, 2010;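 active means fluorescence ratio B-score, a plate-corrected score, at least three library SD, with initial intensity B-score within 5 SD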
# Target sequence (P51787 whole entry, looked up): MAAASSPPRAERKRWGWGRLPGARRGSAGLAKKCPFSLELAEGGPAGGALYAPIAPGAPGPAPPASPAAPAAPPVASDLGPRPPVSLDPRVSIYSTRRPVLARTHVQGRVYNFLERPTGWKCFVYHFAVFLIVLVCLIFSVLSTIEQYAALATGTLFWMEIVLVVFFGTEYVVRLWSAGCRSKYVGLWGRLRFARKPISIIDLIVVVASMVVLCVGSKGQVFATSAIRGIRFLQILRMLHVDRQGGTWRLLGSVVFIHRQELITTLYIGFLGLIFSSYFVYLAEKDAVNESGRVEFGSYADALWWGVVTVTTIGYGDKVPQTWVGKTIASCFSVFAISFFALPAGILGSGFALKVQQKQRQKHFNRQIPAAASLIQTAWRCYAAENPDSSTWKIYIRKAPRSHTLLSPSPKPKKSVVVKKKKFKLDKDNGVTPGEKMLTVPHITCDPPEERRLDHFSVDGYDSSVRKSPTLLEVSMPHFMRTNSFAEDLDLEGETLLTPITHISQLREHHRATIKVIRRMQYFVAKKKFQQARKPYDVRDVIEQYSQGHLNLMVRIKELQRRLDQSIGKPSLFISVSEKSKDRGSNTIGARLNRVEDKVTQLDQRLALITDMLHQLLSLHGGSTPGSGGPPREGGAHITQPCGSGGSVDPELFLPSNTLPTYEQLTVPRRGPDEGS
#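 Schedule – 37 °C overnight plating, 90-min dark dye load, 20-min compound pretreatment · System – stable KCNQ1 CHO-K1 line · Probe or stimulus – thallium- and potassium-containing depolarizing buffer · Measured by – kinetic FluxOR fluorescence, 10 s baseline plus 110 s post-stimulus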
# Kir21 inh: inhibitors of mouse Kir2.1 inward-rectifier potassium channel; HEK293-Kir2.1, FluxOR thallium flux fluorescence; hits give low values; B-score at 10 µM; 310,000 tested, 0.85% active;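 active means fluorescence ratio B-score at or below minus 3 SD of library scores, with starting-brightness B-score within 2 SD, cut at about -4.2 in these data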;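 further: channel flux triggered by added potassium and thallium sulfate stimulus; B-score of peak minus minimum fluorescence over baseline after thallium stimulus; more negative B-score means stronger Kir2.1 block with less thallium influx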
# KCNQ1 block: inhibitors of human KCNQ1 channel, primary screen, cell-based, thallium flux, high-throughput | Potassium voltage-gated channel subfamily KQT member 1 (Homo sapiens), P51787 | CHO-K1 KCNQ1, FluxOR thallium flux fluorescence; hits give high values | B-score at 10 µM | 310,000 tested, 1.3% active | AID 2642, 2010;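 active means compounds whose thallium flux B-score, printed positive for inhibition, exceeds three library SD while starting fluorescence stays within three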;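 further: channel opened by potassium depolarization with thallium stimulus after 20 min compound exposure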
# KCNK9 block: KCNK9 potassium channel inhibitors, primary screen, HEK293 cells, thallium flux | Potassium channel subfamily K member 9 (Homo sapiens), Q9NPC2 | FluxOR thallium flux fluorescence; hits give low values | B-score at 10 µM | 310,000 tested, 1.2% active | AID 488922, 2010;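 active means ratio B-score over 3 SD below the library mean, with starting fluorescence within 5 SD of its mean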;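 further: negative B-score means less thallium flux so channel inhibition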
# hERG rescue: hERG rescue from dofetilide block, primary screen, cell-based, CHO-hERG, FluxOR thallium flux, dofetilide IC70; dofetilide IC70 present; activation (rescue from dofetilide block), less the hit threshold, % at 10 µM; 310,000 tested, 0.51% active;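 active means activation above the mean of controls blocked by dofetilide plus 5 SD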;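 further: thallium influx through hERG after potassium depolarization seen as dye fluorescence rise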
# * marks the source's active call; other numbers are inactive results; i = inactive; . = no result shown. Sampled rows, rich in hits. Any-hit rate of the full collection: about 3.7%.
SMILES,KCNK3 inh,KCNQ1 pot,Kir21 inh,KCNQ1 block,KCNK9 block,hERG rescue
O=c1cc(NCc2ccccc2)[nH]c(=O)[nH]1,i,i,0.75,i,i,-3.5
CCCCCNCC(=O)Nc1cccc(C(=O)Nc2cccc(C(F)(F)F)c2)c1,i,i,0.01,6*,i,-27.9
CSc1nc(NCc2ccco2)c2ccccc2n1,i,i,1.97,i,i,-4.3
O=C(CSc1nnc(SCc2ccccc2)s1)N/N=C/C=C/c1ccccc1[N+](=O)[O-],i,i,-1.1,i,-7.8*,-12.7
Cc1cc(C)cc(N(CC(=O)NC2CCCC2)C(=O)CNC(=O)c2cccs2)c1,i,i,1.31,i,i,-4.3
CC(C)N=C(NS(=O)(=O)c1ccc(Br)cc1)c1ccc(Cl)cc1,i,i,0.47,i,i,-3.4
CCOC(=O)Cc1csc(SCC(=O)Nc2cccc(Cl)c2)n1,i,i,1.02,i,i,-9.3
CCCCNC(=O)c1sc(=S)n2c1[nH]c(=O)c1ccccc12,i,i,-2.08,i,i,-30.9
COCCNC(=O)c1cccc(Nc2nc(-c3ccccc3)c3cc(Cl)ccc3n2)c1,i,i,1.95,i,-6.81*,-7.2
CCN1C(=O)C(CC(=O)Nc2ccc(OC)cc2)N(CCc2ccc(OC)cc2)C1=S (centres undefined),i,i,0,6*,i,-26.2
C/C(=N\Nc1nc2ccccc2[nH]1)c1ccc(Cl)s1,i,11*,1.37,i,i,-8.2
CC(C)(C)C(=O)/C=c1\[nH]c(=O)/c(=C\c2ccc(F)cc2)s1,i,i,0.02,i,-7.99*,-11.0
CC(O)CNc1nc2ccccc2n1-c1ncnc2sc3c(c12)CCC3 (centres undefined),i,i,-7.62*,i,i,-30.7
NCCNc1ccc(C(=O)N2c3ccccc3Sc3ccccc32)cc1[N+](=O)[O-],i,i,-4.94*,8*,i,-30.5
Cc1cc(C)c(S(=O)(=O)c2ccccc2C)c(N(C)C)n1,i,i,-1.9,i,i,-6.2
CCn1c(CSc2nnc(-c3ccoc3C)n2C)nc2cc(S(=O)(=O)N(C)C)ccc21,i,i,0.11,i,i,32.5*
COc1ccccc1/C=N/Nc1cc(N(C)C)nc(N(C)C)n1,i,i,-0.29,6*,i,-7.2
OC(CNCC(c1ccc(Cl)cc1Cl)c1c[nH]c2ccccc12)c1ccccc1 (centres undefined),i,i,-0.4,i,i,39.9*
CNc1[nH]c(=O)[nH]c(=O)c1N=Nc1cc(Cl)ccc1Cl,i,i,2.22,i,i,-2.1
COc1cc(NC(=O)C2CCCCC2)c(OC)cc1NC(=O)CN1CCCCC1,i,i,-0.77,i,i,-6.4
COC(=O)C1SCCN1S(=O)(=O)c1ccc(Cl)cc1 (centres undefined),i,i,0.86,i,i,-8.4
Cc1ccc(C)c2[nH]c(=O)c(CN(Cc3ccc4c(c3)OCO4)Cc3nnnn3Cc3ccco3)cc12,-9.41*,i,1.92,i,-7.06*,-11.3
Cc1ccccc1C(=O)NNC(=O)C(=O)Nc1cccc(Cl)c1C,i,47*,-0.31,i,i,12.9*
Cc1ccc(OCC(O)Cn2c(=N)n(CCN3CCCCC3)c3ccccc32)cc1 (centres undefined),i,i,-4.27*,i,i,-18.9
O=C(c1cnn2c(C(F)F)cc(-c3ccccc3)nc12)N1CCOCC1,i,i,-0.74,i,i,-3.3
SMILES,KCNK3 inh,KCNQ1 pot,Kir21 inh,KCNQ1 block,KCNK9 block,hERG rescue
CCOc1ccccc1NC(=O)c1ccc2nc[nH]c2c1,i,i,0,i,i,-3.5
CC(=O)/C=C1/C(=O)Nc2ccccc21,i,i,-5.22*,i,i,-2.8
O=C(NC(=S)Nc1ccc(Br)cn1)c1cccs1,i,13*,0.18,i,i,4.2
O=S(=O)(c1ccccc1)N1CCN=C1SCc1cccnc1,i,i,-4.24*,i,i,-4.7
COc1ccccc1NC(=O)c1ccc(S(=O)(=O)N(C)c2ccccc2)cc1,i,.,.,.,.,.
CC(=O)N1CCN(S(=O)(=O)c2cccc(C(=O)NNC(=O)c3ccc(Br)cc3)c2)CC1,i,.,.,.,.,.
O=C(/C=C/c1cn(CC(O)CN2CCCCC2)c2ccccc12)c1cccs1 (centres undefined),i,i,-7.06,7*,i,-31.1
COc1ccc([N+](=O)[O-])cc1NC(=O)C(C)Sc1ccccc1 (centres undefined),i,i,-0.09,i,i,-5.9
Cc1ccc(S(=O)(=O)N2CCC(=O)N(CCOCc3cccc(Cl)c3)CC2)cc1,i,i,-5.53*,i,i,-8.5
COc1ccc(OC)c(-c2cc(C(=O)N3CCc4ccccc4C3)no2)c1,i,i,1.63,6*,i,-9.6
O=C(CCSCc1ccccc1Cl)NC1CCCCC1,i,i,-0.55,i,i,-18.2
COc1cccc(OC)c1OCC(O)CN1CCN(c2ccccc2F)CC1 (centres undefined),i,i,-1.27,i,i,-2.9
COc1ccc(OCC2CCCN(Cc3nc(CC4CC4)no3)C2)cc1 (centres undefined),i,i,0.15,i,i,-4.4
Cc1ccccc1NC(=O)Cn1c(=O)sc2ccccc21,i,i,-1.57,i,i,-7.2
COc1ccc(NC(=O)c2cccc(NC(=O)c3ccccc3)c2)c(OC)c1,i,i,-0.74,i,i,0.0
CC1=NN(Cc2ccccc2)C(=O)C1C(c1ccc(Cl)cc1)C(C#N)C#N (centres undefined),i,i,-5.53*,i,i,-14.2
CCOC(=O)N1CCN(C(=O)COC(=O)COc2c(C)cc(C)cc2C)CC1,i,i,0.32,i,i,-11.7
COc1cc(Cl)c(C)cc1NC(=O)CSc1sc2c(O)cc(=O)[nH]c2c1C#N,i,i,0.95,i,i,4.7*
N=C1/C(=C\c2ccc(-c3cc(Cl)cc(Cl)c3)o2)C(=O)N=C2SC=C(c3ccccc3)N12,i,i,0.69,i,i,-3.8
COC(=O)c1ccc(CSc2nc3ccccc3c(=O)n2CC(C)C)o1,i,i,-1.19,i,-7.3*,-11.3
COc1ccc(C(=O)COC(=O)c2ccccc2NS(=O)(=O)c2ccc(O)c([N+](=O)[O-])c2)cc1,i,i,-0.96,9*,i,-17.5
COc1ccc(OC)c(NC(=O)CSc2sc3c(O)cc(=O)[nH]c3c2C#N)c1,i,i,-0.46,i,i,-6.3
